Inhibition zone (IZ), Ki and inhibition data for 14 molecules are collected here from ChEMBL document CHEMBL4706580, “4-Amino-1,2,4-triazole-3-thione-derived Schiff bases as metallo-β-lactamase inhibitors” (Eur J Med Chem, 2020).

The nature of assay [1]: Inhibition of beta-lactamase VIM-2 (unknown origin) expressed in Escherichia coli LZ2310 assessed as potentiation of cefoxitin antibacterial activity by measuring cefoxitin induced diameter of inhibition zone at 40 uM incubated for 18 hrs by disk diffusion method (reference value: 14 mm). The essentials:
(§1)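 Efflux-deficient E. coli LZ2310 (NorE, MdfA, AcrA knocked out) carrying pLB-II with the cloned MBL gene. Mueller-Hinton, CLSI disk diffusion; antibiotic disks (30 µg cefoxitin for VIM-2, 10 µg ampicillin for VIM-4, 30 µg ceftazidime for NDM-1/IMP-1) loaded with inhibitor in DMSO (≤15 µL). Zone diameter after 18 h, 35 ± 1 °C; DMSO and 220 µg EDTA controls. Triplicate.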
(In general: Agar diffusion results depend on both activity and mobility in agar.)

Assay [2] can be described thus: Inhibition of beta-lactamase CphA (unknown origin) expressed in Escherichia coli BL21(DE3) using imipenem as substrate by measuring substrate hydrolysis by spectrophotometric analysis. In a few lines:
(§2)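 Enzyme 0.2–0.8 nM in 15 mM cacodylate pH 6.5, no added zinc, pre-incubated 30 min at 21 °C with inhibitor (100 μM screen). Imipenem substrate added from 10 mM stock; hydrolysis at 300 nm, 30 °C. Residual activity vs three uninhibited samples; Ki (1–100 μM inhibitor) by Hanes linearization, competitive model. Triplicate.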

A short description of assay [3]: Inhibition of beta-lactamase IMP-1 (unknown origin) expressed in Escherichia coli BL21(DE3) using imipenem as substrate by measuring substrate hydrolysis by spectrophotometric analysis. In a few lines: (§3)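 Purified enzyme (overproduced in E. coli BL21(DE3), pET-9a; ion-exchange and gel filtration), 1-70 nM final. Reporter substrate 150 μM imipenem, read at 300 nm, 30 °C, 50 mM HEPES pH 7.5. Single-point screen at 100 or 200 μM; Ki from v0/vi vs [I] (0.5–1,000 μM final) assuming competitive inhibition, or Dixon plot. Triplicate.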

The nature of assay [4]: Inhibition of beta-lactamase NDM1 (unknown origin) expressed in Escherichia coli BL21(DE3) using cefotaxime/nitrocefin as substrate by measuring substrate hydrolysis at 200 uM by spectrophotometric analysis.
The nature of assay [5]: Inhibition of beta-lactamase NDM1 (unknown origin) expressed in Escherichia coli BL21(DE3) using cefotaxime/nitrocefin as substrate by measuring substrate hydrolysis at 100 uM by spectrophotometric analysis.
The nature of assay [6]: Inhibition of beta-lactamase VIM2 (unknown origin) expressed in Escherichia coli BL21(DE3) using imipenem as substrate by measuring substrate hydrolysis by spectrophotometric analysis. In a few lines:
as §3

Assay [7] is described as follows: Inhibition of beta-lactamase VIM4 (unknown origin) expressed in Escherichia coli BL21(DE3) using imipenem as substrate by measuring substrate hydrolysis at 100 uM by spectrophotometric analysis. The essentials: as §3
The nature of assay [8]: Inhibition of beta-lactamase L1 (unknown origin) expressed in Escherichia coli BL21(DE3) using nitrocefin as substrate by measuring substrate hydrolysis at 100 uM preincubated for 30 mins by spectrophotometric analysis. The essentials: (§4)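 Enzyme 0.2–0.8 nM in 25 mM HEPES pH 7.5 with 50 μM ZnCl2 final, pre-incubated 30 min at 21 °C with inhibitor (100 μM screen). Nitrocefin 100 μM final, read at 482 nm, 30 °C. Residual activity vs three uninhibited samples; Ki (1–100 μM inhibitor) from Hanes linearization, competitive model. Triplicate.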

Assay [9] in a line: Inhibition of beta-lactamase IMP-1 (unknown origin) expressed in Escherichia coli LZ2310 assessed as potentiation of ceftazidime antibacterial activity by measuring ceftazidime induced diameter of inhibition zone at 40 uM incubated for 18 hrs by disk diffusion method (reference value: 9 mm). In a few lines:
as §1

Assay [10] is described as follows: Inhibition of beta-lactamase CphA (unknown origin) expressed in Escherichia coli BL21(DE3) using imipenem as substrate by measuring substrate hydrolysis at 100 uM by spectrophotometric analysis. The essentials: as §2
Assay [11] can be described thus: Inhibition of beta-lactamase IMP-1 (unknown origin) expressed in Escherichia coli BL21(DE3) using imipenem as substrate by measuring substrate hydrolysis at 100 uM by spectrophotometric analysis. The essentials:
as §3

Assay [12] can be described thus: Inhibition of beta-lactamase NDM-1 (unknown origin) expressed in Escherichia coli LZ2310 assessed as potentiation of ceftazidime antibacterial activity by measuring ceftazidime induced diameter of inhibition zone at 40 uM incubated for 18 hrs by disk diffusion method (reference value: 15 mm). The essentials:
as §1

Assay [13] can be described thus: Inhibition of beta-lactamase VIM2 (unknown origin) expressed in Escherichia coli BL21(DE3) using imipenem as substrate by measuring substrate hydrolysis at 100 uM by spectrophotometric analysis. In a few lines: as §3
The nature of assay [14]: Inhibition of beta-lactamase L1 (unknown origin) expressed in Escherichia coli BL21(DE3) using nitrocefin as substrate by measuring substrate hydrolysis at 200 uM preincubated for 30 mins by spectrophotometric analysis.
The nature of assay [15]: Inhibition of beta-lactamase VIM4 (unknown origin) expressed in Escherichia coli BL21(DE3) using imipenem as substrate by measuring substrate hydrolysis at 200 uM by spectrophotometric analysis. In a few lines:
as §3

Assay [16] is described as follows: Inhibition of beta-lactamase VIM2 (unknown origin) expressed in Escherichia coli BL21(DE3) using imipenem as substrate by measuring substrate hydrolysis at 200 uM by spectrophotometric analysis. The essentials: as §3
Assay [17] is described as follows: Inhibition of beta-lactamase L1 (unknown origin) expressed in Escherichia coli BL21(DE3) using nitrocefin as substrate by measuring substrate hydrolysis preincubated for 30 mins by spectrophotometric analysis. In a few lines:
as §4

Assay [18] in a line: Inhibition of beta-lactamase IMP-1 (unknown origin) expressed in Escherichia coli BL21(DE3) using imipenem as substrate by measuring substrate hydrolysis at 200 uM by spectrophotometric analysis. The essentials:
as §3

The nature of assay [19]: Inhibition of beta-lactamase NDM1 (unknown origin) expressed in Escherichia coli BL21(DE3) using cefotaxime/nitrocefin as substrate by measuring substrate hydrolysis by spectrophotometric analysis. In a few lines: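 His-tagged enzyme from E. coli BL21(DE3) pET-15b, affinity-purified, 1-70 nM final. Reporter substrate 120 μM cefotaxime (260 nm) or 100 μM nitrocefin (482 nm), 30 °C, 50 mM HEPES pH 7.5. Inhibitor 0.5–1,000 μM final; competitive Ki from v0/vi vs [I] slope or Dixon plot. Triplicate.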

The nature of assay [20]: Inhibition of beta-lactamase VIM4 (unknown origin) expressed in Escherichia coli BL21(DE3) using imipenem as substrate by measuring substrate hydrolysis by spectrophotometric analysis. The essentials:
as §3

Calls of active or inactive are those of the source. No cut-off for these calls is given here.

Regarding `Cc1ccccc1-c1n[nH]c(=S)n1/N=C/c1ccc(C(=O)O)cc1`, the inhibition zone (IZ) in [1] was 14 mm; in assay [9] it was 9 mm. The Ki in assay [2] is 31 µM; in assay [3] it was 11 µM; in assay [6] it was 11 µM. For the same molecule, the inhibition entry in assay [4] and in [5] was “inactive” throughout. The results for the inhibition in assay [7] and in assay [8] were 57% and 59%, respectively.

As to `S=c1[nH]nc(CC(c2ccccc2)c2ccccc2)n1/N=C/c1ccc(OCc2ccccc2)cc1`, the inhibition in assay [10] and in assay [11] was 30% each time. For the same molecule, the inhibition zone (IZ) in assay [12] was 15 mm. In addition, the inhibition result in [13], in assay [7], in assay [8], in assay [14], in [15] and in assay [16] was “inactive” throughout.

In the case of `O=C(O)c1ccccc1/C=N/n1c(CCc2ccccc2)n[nH]c1=S`, the inhibition zone (IZ) in [1] amounted to 14 mm; in assay [12], 15 mm. Also, the figures for the inhibition in assay [10], in [11] and in assay [7] were 50%, 37% and 56%, respectively. Further, the inhibition result in assay [4] and in [5] was “inactive” throughout. The Ki is 7 µM in assay [6] and 4 µM in assay [17].

For `S=c1[nH]nc(-c2ccc(Cl)cc2)n1/N=C/c1ccc(OCc2ccccc2)cc1`, the inhibition result in assay [18], in [11], in assay [13], in assay [7], in assay [15] and in assay [16] was “inactive” in each case. Further, the inhibition zone (IZ) in assay [12] amounted to 15 mm. The Ki in [19] came to 4.1 µM. The molecule further displayed an inhibition in assay [8] of 40%.

Consider `S=c1[nH]nc(-c2cccc(Cl)c2)n1/N=C/c1ccc(OCc2ccccc2)cc1`, for which the inhibition entry in assay [18], in [11], in [13] and in [16] was “inactive” each time. The inhibition zone (IZ) in [12] was 15 mm. Besides, affinity in assay [19] was put at a Ki of 6.7 µM. Besides, the inhibition came to 35% in assay [7] and 60% in assay [8].

In the case of `Oc1ccc(/C=N/n2c(-c3cccc(F)c3)n[nH]c2=S)c(O)c1`, the inhibition entry in assay [18], in assay [11], in assay [13] and in [16] was “inactive” each time. In assay [12], the inhibition zone (IZ) stood at 15 mm. The Ki in assay [19] worked out at 11.7 µM; in [20], 4 µM. The same molecule came in with an inhibition in assay [8] of 25%.

In the case of `O=C(O)c1ccccc1/C=N/n1c(COc2ccc3ccccc3c2)n[nH]c1=S`, the figures for the inhibition zone (IZ) in assay [1] and in assay [12] were 14 mm and 15 mm, respectively. Also, the results for the inhibition in [10], in assay [11] and in [8] were 42%, 35% and 60%, respectively. Also, the values for the Ki in assay [19], in assay [6] and in [20] were 2.4 µM, 2 µM and 3 µM, respectively.

Take `Cc1ccccc1-c1n[nH]c(=S)n1/N=C/c1cnc[nH]1`: the inhibition in assay [10] was 36%. Besides, the inhibition entry in assay [18], in [11], in assay [4], in assay [5], in [13] and in assay [7] was “inactive” each time. The inhibition result in assay [8], in [14], in assay [15] and in assay [16] was “inactive” throughout.

With `COc1ccc(/C=N/n2c(-c3ccccc3C)n[nH]c2=S)c(O)c1`, the Ki stood at 32 µM in assay [2] and 9 µM in [3]. The inhibition in assay [5] worked out at 32%; in assay [13], 58%; in [7], 55%; in assay [8], 55%. Also, the inhibition zone (IZ) in [9] is 9 mm.

For `O=C(O)c1ccccc1/C=N/n1c(-c2ccc(OCc3ccccc3)cc2)n[nH]c1=S`, the inhibition zone (IZ) in assay [1] worked out at 14 mm; in [12], 15 mm. In addition, in assay [11], the inhibition was determined as 62%. In addition, the Ki turned out to be 2.8 µM in assay [19], 0.9 µM in assay [6], 1 µM in assay [20] and 0.4 µM in [17].

With `O=C(O)c1ccccc1/C=N/n1c(CC(c2ccccc2)c2ccccc2)n[nH]c1=S`, the Ki in [2] turned out to be 15 µM; in assay [19] it was 2.7 µM; in assay [6], 25.4 µM; in assay [20] it was 5.6 µM; in [17], 2.4 µM. Further, the inhibition entry in assay [18] and in assay [11] was “inactive” throughout. Moreover, the inhibition zone (IZ) in assay [12] was 15 mm.

Consider `S=c1[nH]nc(-c2ccc(OCc3ccccc3)cc2)n1/N=C/c1ccc(OCc2ccccc2)cc1`, for which the Ki in assay [3] turned out to be 2.2 µM; in assay [19], 3.2 µM. In addition, the inhibition entry in [13], in [7], in assay [8], in assay [14], in [15] and in [16] was “inactive” each time.

`O=C(O)c1ccccc1/C=N/n1c(-c2cccc(C(F)(F)F)c2)n[nH]c1=S`: the inhibition in assay [10] is 35%; in assay [18] it was 50%; in assay [8], 40%. The inhibition zone (IZ) in [12] was found to be 15 mm. The inhibition entry in [13] and in assay [16] was “inactive” throughout. This molecule returned a Ki in [20] of 1.6 µM.

With `S=c1[nH]nc(-c2cccc3ccccc23)n1/N=C/c1ccc(OCc2ccccc2)cc1`, the figures for the inhibition zone (IZ) in assay [1] and in assay [9] were 14 mm and 9 mm, respectively. The Ki in assay [2] worked out at 4 µM; in [3] it was 0.1 µM; in assay [20], 2.4 µM; in assay [17], 30 µM. The inhibition result in [4], in [5], in assay [13] and in assay [16] was “inactive” in each case.

The term Ki denotes a measure of affinity in units of concentration, obtained from inhibition or displacement. Lower therefore signals a stronger hold on the target. As usually defined, the inhibition is the percentage by which the read-out fell short of the control.
